In brackets after ≈: the same amount, converted by molar mass.
Experiments:
Aspergillus fumigatus = assay: Antifungal activity against Aspergillus fumigatus MTCC 3008 by broth microdilution method; type: functional
Plasmodium falciparum = assay: Antimalarial activity against trophozoite stage of chloroquine-sensitive Plasmodium falciparum 3D7 infected in human erythrocytes after 48 hrs; type: functional, organism-based; conditions: 3D7, 48 h
In short: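 Parasites were kept in continuous culture in A+ human erythrocytes in RPMI with 10% human serum. Sorbitol-synchronized trophozoites at 1–2% parasitaemia and 2.5% haematocrit were exposed to serial dilutions (maximum 1 mg/ml; 0.02% final DMSO) for 48 h at 37 °C. Growth inhibition was measured; chloroquine and quinine served as positive controls. IC50 came from duplicate experiments.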

Salmonella typhi = assay: Antibacterial activity against Salmonella typhi MTCC 98 by broth microdilution method; type: functional, Salmonella enterica subsp. enterica serovar Typhi; conditions: Salmonella enterica
Clostridium tetani = assay: Antibacterial activity against Clostridium tetani MTCC 449 by broth microdilution method; type: functional
Escherichia coli = assay: Antibacterial activity against Escherichia coli MTCC 443 by broth microdilution method; type: functional
In short: (§1)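 Broth microdilution per NCCLS, with serial dilutions in Mueller Hinton broth and DMSO as diluent. Tubes were incubated overnight at 37 °C. MIC was the lowest concentration giving no visible growth, with the control organism's MIC read to verify concentrations. Tubes without growth were subcultured overnight at 37 °C to judge bacteriostatic versus bactericidal action.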

Bacillus subtilis = assay: Antibacterial activity against Bacillus subtilis MTCC 441 by broth microdilution method; type: functional; in short: as §1
[1] = test system: Mycobacterium tuberculosis; assay: Growth inhibition of Mycobacterium tuberculosis H37Rv at 6.25 ug/mL after 12 to 28 days relative to control; type: functional
Candida albicans = assay: Antifungal activity against Candida albicans MTCC 227 by broth microdilution method; type: functional
Streptococcus pneumoniae = assay: Antibacterial activity against Streptococcus pneumoniae MTCC 1936 by broth microdilution method; type: functional; in short: as §1
Vibrio cholerae = assay: Antibacterial activity against Vibrio cholerae MTCC 3906 by broth microdilution method; type: functional

SMILES	MIC (Aspergillus fumigatus)	IC50 (Plasmodium falciparum)	MIC (Salmonella typhi)	MIC (Clostridium tetani)	MIC (Escherichia coli)	MIC (Bacillus subtilis)	inhibition at 6.25 µg/mL [1]	MIC (Candida albicans)	MIC (Streptococcus pneumoniae)	MIC (Vibrio cholerae)
CC1(C)CC(=O)C2=C(C1)N(Nc1ccccc1)C(N)=C(C#N)C2c1cc2ccccc2nc1Cl (stereo not given)	> 1000 µg/mL	0.015 µg/mL (≈ 0.0319 µM)	250 µg/mL (≈ 532 µM)	250 µg/mL (≈ 532 µM)	200 µg/mL (≈ 426 µM)	200 µg/mL (≈ 426 µM)	8%	500 µg/mL (≈ 1060 µM)	200 µg/mL (≈ 426 µM)	250 µg/mL (≈ 532 µM)
O=C(N[C@H](CO)[C@H](O)c1ccc([N+](=O)[O-])cc1)C(Cl)Cl [CHLORAMPHENICOL]			50 µg/mL (≈ 155 µM)	50 µg/mL (≈ 155 µM)	50 µg/mL (≈ 155 µM)	50 µg/mL (≈ 155 µM)			50 µg/mL (≈ 155 µM)	50 µg/mL (≈ 155 µM)
COc1ccc2nc(Cl)c(C3C(C#N)=C(N)N(Nc4ccc(Br)cc4)C4=C3C(=O)CC(C)(C)C4)cc2c1 (stereo not given)	500 µg/mL (≈ 864 µM)	0.014 µg/mL (≈ 0.0242 µM)	125 µg/mL (≈ 216 µM)	200 µg/mL (≈ 345 µM)	200 µg/mL (≈ 345 µM)	250 µg/mL (≈ 432 µM)	17%	1000 µg/mL (≈ 1730 µM)	250 µg/mL (≈ 432 µM)	200 µg/mL (≈ 345 µM)
COc1ccc2nc(Cl)c(C3C(C#N)=C(N)N(Nc4ccccc4)C4=C3C(=O)CC(C)(C)C4)cc2c1 (stereo not given)	500 µg/mL (≈ 1000 µM)	0.22 µg/mL (≈ 0.44 µM)	250 µg/mL (≈ 500 µM)	500 µg/mL (≈ 1000 µM)	250 µg/mL (≈ 500 µM)	250 µg/mL (≈ 500 µM)	80%	250 µg/mL (≈ 500 µM)	250 µg/mL (≈ 500 µM)	500 µg/mL (≈ 1000 µM)
CC1(C)CC(=O)C2=C(C1)N(Nc1ccc(F)cc1)C(N)=C(C#N)C2c1cc2cc(Cl)ccc2nc1Cl (stereo not given)	> 1000 µg/mL	0.154 µg/mL (≈ 0.295 µM)	500 µg/mL (≈ 957 µM)	500 µg/mL (≈ 957 µM)	250 µg/mL (≈ 479 µM)	100 µg/mL (≈ 191 µM)	65%	500 µg/mL (≈ 957 µM)	200 µg/mL (≈ 383 µM)	125 µg/mL (≈ 239 µM)
Cc1ccc(NN2C(N)=C(C#N)C(c3cc4ccccc4nc3Cl)C3=C2CC(C)(C)CC3=O)cc1 (stereo not given)	500 µg/mL (≈ 1030 µM)	0.005 µg/mL (≈ 0.0103 µM)	200 µg/mL (≈ 413 µM)	250 µg/mL (≈ 517 µM)	200 µg/mL (≈ 413 µM)	250 µg/mL (≈ 517 µM)	8%	500 µg/mL (≈ 1030 µM)	500 µg/mL (≈ 1030 µM)	250 µg/mL (≈ 517 µM)
Cc1ccc2nc(Cl)c(C3C(C#N)=C(N)N(Nc4ccc(Br)cc4)C4=C3C(=O)CC(C)(C)C4)cc2c1 (stereo not given)	> 1000 µg/mL	0.012 µg/mL (≈ 0.0213 µM)	250 µg/mL (≈ 444 µM)	250 µg/mL (≈ 444 µM)	250 µg/mL (≈ 444 µM)	200 µg/mL (≈ 355 µM)	47%	250 µg/mL (≈ 444 µM)	250 µg/mL (≈ 444 µM)	250 µg/mL (≈ 444 µM)
COc1ccc2nc(Cl)c(C3C(C#N)=C(N)N(Nc4ccc(Cl)cc4)C4=C3C(=O)CC(C)(C)C4)cc2c1 (stereo not given)	> 1000 µg/mL	0.009 µg/mL (≈ 0.0168 µM)	100 µg/mL (≈ 187 µM)	200 µg/mL (≈ 374 µM)	250 µg/mL (≈ 468 µM)	100 µg/mL (≈ 187 µM)	21%	> 1000 µg/mL	100 µg/mL (≈ 187 µM)	100 µg/mL (≈ 187 µM)
C=C[C@H]1CN2CC[C@H]1C[C@H]2[C@H](O)c1ccnc2ccc(OC)cc12 [QUININE]		0.268 µg/mL (≈ 0.826 µM)								
CC1(C)CC(=O)C2=C(C1)N(Nc1ccc(Br)cc1)C(N)=C(C#N)C2c1cc2cc(Cl)ccc2nc1Cl (stereo not given)	500 µg/mL (≈ 857 µM)	0.08 µg/mL (≈ 0.137 µM)	250 µg/mL (≈ 429 µM)	250 µg/mL (≈ 429 µM)	100 µg/mL (≈ 171 µM)	250 µg/mL (≈ 429 µM)	85%	1000 µg/mL (≈ 1710 µM)	200 µg/mL (≈ 343 µM)	250 µg/mL (≈ 429 µM)
COC1=CC(=O)C[C@@H](C)[C@]12Oc1c(Cl)c(OC)cc(OC)c1C2=O [GRISEOFULVIN]	100 µg/mL (≈ 283 µM)							500 µg/mL (≈ 1420 µM)		
Cc1ccc2nc(Cl)c(C3C(C#N)=C(N)N(Nc4ccc(F)cc4)C4=C3C(=O)CC(C)(C)C4)cc2c1 (stereo not given)	1000 µg/mL (≈ 1990 µM)	0.047 µg/mL (≈ 0.0936 µM)	250 µg/mL (≈ 498 µM)	200 µg/mL (≈ 398 µM)	250 µg/mL (≈ 498 µM)	250 µg/mL (≈ 498 µM)	33%	1000 µg/mL (≈ 1990 µM)	250 µg/mL (≈ 498 µM)	200 µg/mL (≈ 398 µM)
COc1ccc(NN2C(N)=C(C#N)C(c3cc4cc(OC)ccc4nc3Cl)C3=C2CC(C)(C)CC3=O)cc1 (stereo not given)	500 µg/mL (≈ 943 µM)	0.019 µg/mL (≈ 0.0358 µM)	50 µg/mL (≈ 94.3 µM)	200 µg/mL (≈ 377 µM)	100 µg/mL (≈ 189 µM)	200 µg/mL (≈ 377 µM)	7%	500 µg/mL (≈ 943 µM)	25 µg/mL (≈ 47.2 µM)	62.5 µg/mL (≈ 118 µM)
CO[C@H]1/C=C/O[C@@]2(C)Oc3c(C)c(O)c4c(O)c(c(/C=N/N5CCN(C)CC5)c(O)c4c3C2=O)NC(=O)/C(C)=C\C=C\[C@H](C)[C@H](O)[C@@H](C)[C@@H](O)[C@@H](C)[C@H](OC(C)=O)[C@@H]1C [RIFAMPIN]							98%			

Reference: ChEMBL document CHEMBL2040757, “New N-arylamino biquinoline derivatives: synthesis, antimicrobial, antituberculosis, and antimalarial evaluation” (Eur J Med Chem, 2012)
